Here are results for 30 compounds from ChEMBL document CHEMBL4732217, “Design, synthesis, biological evaluation, and docking studies of novel (imidazol-5-yl)pyrimidine-based derivatives as dual BRAF/p38α inhibitors” (Eur J Med Chem, 2021).

Molecules are shown by their SMILES.

Experiment [1] deals with Serine/threonine-protein kinase B-raf (Homo sapiens), P15056 [V600E]. In words: Inhibition of BRAF V600E mutant (unknown origin) at 10 uM using Ser/Thr 03 as substrate after 1 hr in presence of ATP by Z'-LYTE assay relative to control. An outline of the steps:
(§1)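 Run by a commercial kinase profiling service at 100 µM ATP. Single-point screening was followed by 5-point titration (1 nM, 10 nM, 100 nM, 1 µM, 10 µM) for IC50.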

The target of experiment [2] is T1, Mitogen-activated protein kinase 14 (Homo sapiens, UniProt Q16539). The experiment is described as follows: Inhibition of p38 alpha (unknown origin) at 10 uM using Ser/Thr 15 as substrate incubated for 1 hr in presence of ATP by Z'-Lyte assay relative to control. An outline of the steps: as §1
The subject of another experiment is LOX IMVI. The experiment is described as follows: cells. Type of experiment: functional, cell-based. Conditions: Homo sapiens, 24 h.
In experiment [3] the target is Serine/threonine-protein kinase B-raf (Homo sapiens, UniProt P15056, V600E). The experiment is described as follows: Inhibition of BRAF V600E mutant (unknown origin) using Ser/Thr 03 as substrate after 1 hr in presence of ATP by Z'-LYTE assay.
Experiment [4] addresses T1, Mitogen-activated protein kinase 14. The experiment is described as follows: Inhibition of p38 alpha (unknown origin) using Ser/Thr 15 as substrate incubated for 1 hr in presence of ATP by Z'-Lyte assay.

T1 sequence (Q16539 whole entry): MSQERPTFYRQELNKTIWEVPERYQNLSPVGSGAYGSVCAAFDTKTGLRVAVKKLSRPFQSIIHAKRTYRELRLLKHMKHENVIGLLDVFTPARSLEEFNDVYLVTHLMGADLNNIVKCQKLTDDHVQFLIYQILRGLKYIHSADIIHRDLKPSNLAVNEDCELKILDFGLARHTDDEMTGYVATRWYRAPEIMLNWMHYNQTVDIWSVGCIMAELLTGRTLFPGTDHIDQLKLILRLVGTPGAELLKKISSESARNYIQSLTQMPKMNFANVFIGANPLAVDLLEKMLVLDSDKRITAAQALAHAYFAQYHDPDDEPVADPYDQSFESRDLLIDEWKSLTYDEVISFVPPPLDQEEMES
Sequence of Serine/threonine-protein kinase B-raf (P15056 2-766 V600E limits assumed): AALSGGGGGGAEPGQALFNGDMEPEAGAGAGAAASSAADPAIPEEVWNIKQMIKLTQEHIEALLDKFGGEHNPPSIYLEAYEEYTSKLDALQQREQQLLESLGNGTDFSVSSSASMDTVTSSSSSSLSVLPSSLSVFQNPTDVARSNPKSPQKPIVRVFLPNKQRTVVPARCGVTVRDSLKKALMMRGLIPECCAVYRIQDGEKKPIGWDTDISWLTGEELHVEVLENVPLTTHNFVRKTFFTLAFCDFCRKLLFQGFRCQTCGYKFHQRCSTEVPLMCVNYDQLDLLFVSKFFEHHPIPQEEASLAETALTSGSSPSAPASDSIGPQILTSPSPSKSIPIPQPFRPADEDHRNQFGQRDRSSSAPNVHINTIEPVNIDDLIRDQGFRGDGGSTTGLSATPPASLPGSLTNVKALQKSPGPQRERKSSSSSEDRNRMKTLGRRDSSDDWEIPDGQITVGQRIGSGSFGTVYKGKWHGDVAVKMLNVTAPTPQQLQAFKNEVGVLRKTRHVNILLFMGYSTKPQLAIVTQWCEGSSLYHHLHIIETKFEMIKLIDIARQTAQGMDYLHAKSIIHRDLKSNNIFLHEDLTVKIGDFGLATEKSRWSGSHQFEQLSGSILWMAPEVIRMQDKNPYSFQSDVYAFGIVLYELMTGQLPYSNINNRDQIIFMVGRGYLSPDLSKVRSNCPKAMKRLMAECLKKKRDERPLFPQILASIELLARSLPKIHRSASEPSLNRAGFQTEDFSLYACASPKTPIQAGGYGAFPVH
Sequence of Serine/threonine-protein kinase B-raf (Homo sapiens), P15056 [V600E] (P15056 whole entry V600E): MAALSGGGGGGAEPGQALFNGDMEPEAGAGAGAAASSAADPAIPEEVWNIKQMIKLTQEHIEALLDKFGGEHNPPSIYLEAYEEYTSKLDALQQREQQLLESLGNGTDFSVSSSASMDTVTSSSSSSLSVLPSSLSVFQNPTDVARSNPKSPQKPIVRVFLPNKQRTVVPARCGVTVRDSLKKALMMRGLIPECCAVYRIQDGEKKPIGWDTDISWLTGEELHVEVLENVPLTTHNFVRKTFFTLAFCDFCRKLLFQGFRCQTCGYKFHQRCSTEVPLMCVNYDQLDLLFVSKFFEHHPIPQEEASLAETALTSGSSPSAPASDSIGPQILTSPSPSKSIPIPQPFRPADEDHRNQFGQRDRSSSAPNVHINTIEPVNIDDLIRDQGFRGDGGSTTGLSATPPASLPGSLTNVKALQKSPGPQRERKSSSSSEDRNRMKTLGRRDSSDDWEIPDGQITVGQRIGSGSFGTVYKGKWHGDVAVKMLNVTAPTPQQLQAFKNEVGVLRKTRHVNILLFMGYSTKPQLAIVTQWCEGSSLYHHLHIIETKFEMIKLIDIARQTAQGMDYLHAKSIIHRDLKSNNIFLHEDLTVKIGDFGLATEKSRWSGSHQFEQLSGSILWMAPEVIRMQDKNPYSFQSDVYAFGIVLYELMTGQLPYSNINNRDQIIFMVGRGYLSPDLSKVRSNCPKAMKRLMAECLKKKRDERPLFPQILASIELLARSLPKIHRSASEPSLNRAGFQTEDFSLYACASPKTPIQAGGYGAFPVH

With `COc1cc(-c2nc(-c3ccccc3)[nH]c2-c2ccnc(NCCCNS(=O)(=O)c3ccc(C(F)(F)F)cc3)n2)ccc1F`, the values for the inhibition in experiment [1] and in experiment [2] were 42.4% and 48.6%, respectively. The half-maximal inhibitory concentration (IC50) in the experiment on LOX IMVI amounted to 75.2 µM.

Take `COc1cc(-c2nc(-c3ccccc3)[nH]c2-c2ccnc(NCCCNS(=O)(=O)c3ccccc3)n2)ccc1Cl`: the inhibition in experiment [1] is 80%; in experiment [2], 58.6%. This compound came in with an IC50 in the experiment on LOX IMVI of 7.47 µM.

In the case of `COc1ccc(S(=O)(=O)NCCCNc2nccc(-c3[nH]c(-c4ccccc4)nc3-c3ccc(F)c(OC)c3)n2)cc1`, the inhibition worked out at 89.1% in experiment [1] and 88.5% in experiment [2]. The same compound came in with an IC50 in the experiment with LOX IMVI of 6.13 µM.

For `COc1cc(-c2nc(-c3ccccc3)[nH]c2-c2ccnc(NCCCNS(=O)(=O)c3ccc(Br)cc3)n2)ccc1Cl`, the inhibition in experiment [1] came out at 88.3%; in experiment [2] it was 30%. Also, in the experiment on LOX IMVI, 23.7 µM corresponded to half-maximal inhibition (IC50).

Regarding `COc1cc(-c2nc(-c3ccccc3)[nH]c2-c2ccnc(NCCCNS(=O)(=O)c3ccccc3)n2)ccc1F`, the inhibition was 77.3% in experiment [1] and 83.5% in experiment [2]. The compound further gave a concentration for half-maximal inhibition (IC50) in the experiment with LOX IMVI of 4.52 µM.

Turning to `O=S(=O)(NCCCNc1nccc(-c2[nH]c(-c3ccccc3)nc2-c2ccc(F)c(O)c2)n1)c1ccc(Br)cc1`, the inhibition in experiment [1] came to 100%; in experiment [2] it was 84.8%. Moreover, the IC50 in experiment [3] was 0.0263 µM; in experiment [4], 0.33 µM; in the experiment on LOX IMVI, 5.66 µM.

For the compound `COc1ccc(S(=O)(=O)NCCCNc2nccc(-c3[nH]c(-c4ccccc4)nc3-c3ccc(Cl)c(OC)c3)n2)cc1`, the inhibition in experiment [1] is 91.1%; in experiment [2], 54.6%. In the experiment with LOX IMVI, this compound had an IC50 of 1.8 µM.

Take `COc1cc(-c2nc(-c3ccccc3)[nH]c2-c2ccnc(NCCCNS(=O)(=O)c3ccc(Cl)cc3)n2)ccc1Cl`: the inhibition was 85.1% in experiment [1] and 52.1% in experiment [2]. In the experiment on LOX IMVI, this compound displayed an IC50 of 60.9 µM.

As for `O=S(=O)(NCCCNc1nccc(-c2[nH]c(-c3ccccc3)nc2-c2ccc(Cl)c(O)c2)n1)c1ccc(Br)cc1`, the values for the inhibition in experiment [1] and in experiment [2] were 97.3% and 73.7%, respectively. The IC50 in experiment [3] is 0.0218 µM; in the experiment on LOX IMVI, 15.5 µM.

As for `COc1cc(-c2nc(-c3ccccc3)[nH]c2-c2ccnc(NCCCNS(=O)(=O)c3ccc(Br)cc3)n2)ccc1F`, the inhibition amounted to 81.5% in experiment [1] and 73.4% in experiment [2]. In the experiment on LOX IMVI, this compound came in with an IC50 of 33.9 µM.

Take `O=S(=O)(NCCCNc1nccc(-c2[nH]c(-c3ccccc3)nc2-c2ccc(F)c(O)c2)n1)c1cccc2ccccc12`: the results for the inhibition in experiment [1] and in experiment [2] were 99.8% and 79.8%, respectively. In the experiment on LOX IMVI, this compound had a concentration for half-maximal inhibition (IC50) of 3.71 µM.

`O=S(=O)(NCCCNc1nccc(-c2[nH]c(-c3ccccc3)nc2-c2ccc(F)c(O)c2)n1)c1ccc(Cl)cc1`: the inhibition in experiment [1] was found to be 93.9%; in experiment [2] it was 84.9%. Moreover, half-maximal inhibition with LOX IMVI (IC50) required 14.2 µM.

As to `O=S(=O)(NCCCNc1nccc(-c2[nH]c(-c3ccccc3)nc2-c2ccc(Cl)c(O)c2)n1)c1cccc2ccccc12`, the inhibition amounted to 96.2% in experiment [1] and 51.1% in experiment [2]. In the experiment on LOX IMVI, this compound gave an IC50 of 7.72 µM.

As for `COc1cc(-c2nc(-c3ccccc3)[nH]c2-c2ccnc(NCCCNS(=O)(=O)c3ccc(F)cc3)n2)ccc1F`, the inhibition worked out at 80.1% in experiment [1] and 84.1% in experiment [2]. In the experiment on LOX IMVI, the IC50 stood at 3.96 µM.

As to `Cc1ccc(S(=O)(=O)NCCCNc2nccc(-c3[nH]c(-c4ccccc4)nc3-c3ccc(Cl)c(O)c3)n2)cc1`, the inhibition in experiment [1] worked out at 101%; in experiment [2], 70.8%. Moreover, the IC50 in experiment [3] is 0.00804 µM; with LOX IMVI it was 6.02 µM.

For `COc1cc(-c2nc(-c3ccccc3)[nH]c2-c2ccnc(NCCCNS(=O)(=O)c3cccc4ccccc34)n2)ccc1F`, the inhibition in experiment [1] is 81%; in experiment [2] it was 44.4%. The compound further had an IC50 in the experiment on LOX IMVI of 14.9 µM.

As to `COc1cc(-c2nc(-c3ccccc3)[nH]c2-c2ccnc(NCCCNS(=O)(=O)c3ccc(C)cc3)n2)ccc1Cl`, the figures for the inhibition in experiment [1] and in experiment [2] were 88.2% and 50.4%, respectively. The half-maximal inhibitory concentration (IC50) in the experiment on LOX IMVI turned out to be 18.6 µM.

For the compound `COc1cc(-c2nc(-c3ccccc3)[nH]c2-c2ccnc(NCCCNS(=O)(=O)c3ccc(C)cc3)n2)ccc1F`, the inhibition in experiment [1] was 82.4%; in experiment [2], 79.4%. Further, in the experiment on LOX IMVI, the IC50 came to 2.59 µM.

For `O=S(=O)(NCCCNc1nccc(-c2[nH]c(-c3ccccc3)nc2-c2ccc(Cl)c(O)c2)n1)c1ccc(C(F)(F)F)cc1`, the inhibition in experiment [1] turned out to be 99.2%; in experiment [2], 54.3%. Moreover, the 50% inhibitory concentration (IC50) with LOX IMVI came to 10.1 µM.

With `O=S(=O)(NCCCNc1nccc(-c2[nH]c(-c3ccccc3)nc2-c2ccc(Cl)c(O)c2)n1)c1ccc(Cl)cc1`, the inhibition in experiment [1] turned out to be 99.7%; in experiment [2], 70.8%. Moreover, inhibition with LOX IMVI was half-maximal at 61.3 µM (IC50).

For `O=S(=O)(NCCCNc1nccc(-c2[nH]c(-c3ccccc3)nc2-c2ccc(Cl)c(O)c2)n1)c1ccc(O)cc1`, the inhibition in experiment [1] was determined as 101%; in experiment [2], 77.6%. For the same compound, the half-inhibitory concentration (IC50) in experiment [3] amounted to 0.00781 µM; with LOX IMVI it was 36.8 µM.

For the compound `O=S(=O)(NCCCNc1nccc(-c2[nH]c(-c3ccccc3)nc2-c2ccc(F)c(O)c2)n1)c1ccc(F)cc1`, the inhibition in experiment [1] came to 97%; in experiment [2], 91.4%. In addition, in the experiment with LOX IMVI, the IC50 amounted to 19.2 µM.

`COc1cc(-c2nc(-c3ccccc3)[nH]c2-c2ccnc(NCCCNS(=O)(=O)c3ccc(Cl)cc3)n2)ccc1F`: the inhibition came out at 79.2% in experiment [1] and 72.8% in experiment [2]. The compound further came in with an IC50 in the experiment with LOX IMVI of 83.1 µM.

Consider `O=S(=O)(NCCCNc1nccc(-c2[nH]c(-c3ccccc3)nc2-c2ccc(Cl)c(O)c2)n1)c1cccc(F)c1`, for which the values for the inhibition in experiment [1] and in experiment [2] were 101% and 78.6%, respectively. Moreover, the results for the concentration for half-maximal inhibition (IC50) (in experiment [3]; in the experiment with LOX IMVI) were 0.0148 µM and 33.6 µM, respectively.

Turning to `O=S(=O)(NCCCNc1nccc(-c2[nH]c(-c3ccccc3)nc2-c2ccc(F)c(O)c2)n1)c1cccc(F)c1`, the inhibition in experiment [1] was determined as 100%; in experiment [2], 90.5%. Besides, the IC50 in experiment [3] was found to be 0.0303 µM; in experiment [4], 0.14 µM; in the experiment with LOX IMVI it was 7.89 µM.

Consider `COc1cc(-c2nc(-c3ccccc3)[nH]c2-c2ccnc(NCCCNS(=O)(=O)c3cccc(F)c3)n2)ccc1Cl`, for which the inhibition is 84.9% in experiment [1] and 58.3% in experiment [2]. Also, the IC50 in the experiment on LOX IMVI was determined as 5.11 µM.

With `Cc1ccc(S(=O)(=O)NCCCNc2nccc(-c3[nH]c(-c4ccccc4)nc3-c3ccc(F)c(O)c3)n2)cc1`, the inhibition in experiment [1] turned out to be 101%; in experiment [2], 87.8%. For the same compound, the results for the IC50 (in experiment [3]; in experiment [4]; with LOX IMVI) were 0.00868 µM, 0.2 µM and 26.3 µM, respectively.

Regarding `COc1cc(-c2nc(-c3ccccc3)[nH]c2-c2ccnc(NCCCNS(=O)(=O)c3cccc4ccccc34)n2)ccc1Cl`, the inhibition in experiment [1] amounted to 90%; in experiment [2], 27.1%. 13.5 µM corresponded to half-maximal inhibition in the experiment on LOX IMVI (IC50).

On to `O=S(=O)(NCCCNc1nccc(-c2[nH]c(-c3ccccc3)nc2-c2ccc(F)c(O)c2)n1)c1ccccc1`, for which the inhibition in experiment [1] came to 98.4%; in experiment [2] it was 87%. In addition, the IC50 was 0.00562 µM in experiment [3], 0.21 µM in experiment [4] and 9.58 µM with LOX IMVI.

With `COc1cc(-c2nc(-c3ccccc3)[nH]c2-c2ccnc(NCCCNS(=O)(=O)c3ccc(F)cc3)n2)ccc1Cl`, the inhibition in experiment [1] was 81%; in experiment [2] it was 62.1%. Besides, in the experiment with LOX IMVI, the IC50 stood at 4.53 µM.

The term inhibition denotes the relative decrease from the control value, in per cent. Usually IC50 stands for the midpoint of a concentration-inhibition curve.
